HUVEC inhibit: human endothelial cell proliferation inhibition. HUVEC proliferation, CellTiter-Glo luminescence, 72 h; hits give low values. hit rate 1.1% among 86,000. AID 648. viability, % at 10 µM (by protocol);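 active = viability at or below 30%; inactive = viability above 30%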;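 note: 100% = median luminescence of DMSO-only cell control wells on each plate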
Fibroblast inh: blocks proliferation of human lung fibroblasts; LL 47 human lung fibroblast viability, ATP luminescence; hits give low values; viability, % at 10 µM; hit rate 1.1% among 85,000;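 active = viability at or below 50% in the single dose screen; inactive = viability above 50%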;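 note: compound exposure lasted 72 h before the ATP readout; 100% = median luminescence of untreated cell-only wells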
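Test system: LL 47 human lung fibroblasts / Incubation: 72 h compound exposure at 37 °C after overnight plating / Technique: luminescent ATP detection, CellTiter-Glo / Compound dosing: 0.1% DMSO in all compound wells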
H69AR growth 86K: blocks growth of human H69AR lung tumor cells | H69AR lung tumor viability, ATP luminescence, 72 h; hits give low values | viability, % at 10 µM | hit rate 6% among 85,000 | AID 598;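 active = viability at or below 40%; inactive = viability above 40%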;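 note: multidrug resistant small cell line overexpressing MRP-1 efflux transporter; 100% = mean luminescence of untreated control wells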
bCat KO growth: beta-catenin-lacking colon tumor cell growth suppression | HCT116 beta-catenin knockout viability, CellTiter-Glo, 60 h; hits give low values | viability, % at 10 µM | hit rate 1.5% among 140,000;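 active = viability at or under a set limit, the compound median less 4 SD, cut at about 6% in these data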;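 note: 0% = Hyamine 1622 control at 20 µM and 100% = untreated cell control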
HCT116 PTEN-null: suppresses growth of cells with PTEN deletion. hit rate 1.2% among 140,000. AID 827. HCT116 PTEN-null viability, CellTiter-Glo, 60 h; hits give low values. viability, % at 10 µM;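 active = viability at or below a set limit, 4 SD under the median of all tested compounds, cut at about 3.7% in these data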;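 note: PTEN knockout HCT116 line with beta catenin targeted HCT116 as companion control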
Active calls of the source: *; · = not tested or not shown. Only a selection was taken, and hits are over-represented in it overall.

SMILES	HUVEC inhibit	Fibroblast inh	H69AR growth 86K	bCat KO growth	HCT116 PTEN-null
O=C(CSc1nnc(-c2cc(-c3cccs3)nc3ccccc23)o1)NC1CCCCC1	49.1	106.9	22.6*	82.6	82.1
Clc1ccc(-c2csc(N3CCN(c4ccccc4)CC3)n2)cc1	75.3	103.9	39.9*	107.2	103.2
CSc1nc(Oc2ccc3ccccc3c2)c2ccccc2n1	·	·	·	60.2	45.9
O=[N+]([O-])c1ccc(Sc2cccc3cccnc23)c([N+](=O)[O-])c1	50.3	4.2*	1.6*	1.6*	2.2*
N#Cc1cccc(NC(=S)Nc2ccccc2)c1	·	·	·	93.4	98.6
CN1CCN(c2ncnc3c2sc2nc(N4CCOCC4)c4c(c23)CCC4)CC1	86.3	99.6	96.6	·	·
CC(C)(C)C(=O)n1nc(-c2ccccc2)oc1=O	·	·	·	89.3	99.1
Clc1ccc2[nH]c3c(NCCCN4CCOCC4)ncnc3c2c1	69.6	78.8	76.1	5.0*	5.2
CCN(CC)c1ccc2cc(-c3nc4ccccc4[nH]3)c(=O)oc2c1	37.5	26.2*	1.4*	60.4	63.0
COc1ccc(CC(=O)NCc2ccco2)cc1OC	92.9	91.3	81.7	86.8	93.5
Cc1cc(C)n(-c2nc3sc4c(c3c(=O)[nH]2)CCCC4)n1	52.7	51.0	27.8*	4.7*	2.6*
Cc1ccc(Cl)cc1N1CCN(C(=O)C2CCN(S(=O)(=O)c3cccnc3)CC2)CC1	91.7	94.7	51.0	44.8	51.5
CNC(=S)N/N=C(\C)c1ccc(N2CCOCC2)cc1	·	·	·	4.8*	1.3*
O=C(Nc1ccc2nc(-c3cccnc3)[nH]c2c1)C12CC3CC(CC(C3)C1)C2	6.0*	47.5*	30.1*	33.5	35.2
CC(=O)C1=C(C)NC(SCC(=O)c2ccc(-c3ccccc3)cc2)=C(C#N)C1c1cccnc1 (stereo unspecified)	59.0	77.2	6.2*	21.0	18.0
CC1=NN(c2ccc(C)cc2)C(=O)/C1=C\C=C\c1ccccc1	·	·	·	3.1*	3.0*
COc1ccc(OC)c2sc(NC(=O)c3ccc(S(=O)(=O)N(C)C)cc3)nc12	63.5	88.5	20.9*	87.9	90.6
CCCCCCC(=O)N1CCC(c2nc3c(nnn3Cc3ccccc3Cl)c(=O)[nH]2)CC1	84.4	96.1	34.3*	58.1	56.9
COc1cc2ccc(=O)oc2c(O)c1OCC=C(C)C	87.8	99.6	36.7*	79.8	93.3
Cc1cc(-c2n[nH]c(=S)n2/N=C/C(Cl)=C/c2ccccc2)n[nH]1	·	·	·	5.0*	2.2*
O=C(CSc1nc2c(c(=O)n1-c1ccc(Cl)cc1)SCC2)Nc1nccs1	78.5	88.2	20.2*	67.1	69.3
COc1cc(CNc2ccc(O)cc2)cc(Br)c1OCc1ccccc1F	·	·	·	83.2	78.7
COC(=O)c1[nH]c2cc(OC)ccc2c1NC(=O)CN1CCN(c2cccc(C)c2)C(C)C1 (stereo unspecified)	53.1	98.0	15.0*	51.0	34.5
CCn1c(=O)c(=O)[nH]c2cc(C(=O)NC3CC3)ccc21	·	·	·	97.4	102.1
Cc1ccc(C(NC(=O)N2CCOCC2)=C(Cl)Cl)cc1F	103.2	92.4	8.7*	3.4*	1.4*
SMILES	HUVEC inhibit	Fibroblast inh	H69AR growth 86K	bCat KO growth	HCT116 PTEN-null
Cc1ccc(C(=O)n2c3ccccc3c3ccccc32)cc1	53.1	46.2*	17.6*	32.1	29.2
CCn1c(SCc2ccccc2)nnc1-c1ccc(S(=O)(=O)N2CCCCC2)cc1	99.9	86.2	26.1*	72.4	71.2
COC(=O)c1c(NC(=O)CSc2nc3ccccc3c(=O)n2Cc2ccco2)sc(C)c1C	·	·	·	40.6	60.8
Cc1ccccc1Oc1nc2c(C)cccn2c(=O)c1/C=C(\C#N)C(=O)Nc1c(C)n(C)n(-c2ccccc2)c1=O	·	·	·	81.5	85.8
O=S(Cc1ccccc1)CC(O)(c1ccc(Cl)cc1)c1ccc(Cl)cc1 (stereo unspecified)	·	·	·	5.7*	12.7
N#Cc1ncc(-c2ccc3c(c2)OCCOCCOCCOCCOCCO3)nc1C#N	·	·	·	3.8*	2.8*
COc1cc(OC)cc(C(=O)Nn2cc(C(=O)Nc3c(F)cccc3F)c3ccccc3c2=O)c1	·	·	·	83.4	82.3
CCCCN1CNC(=S)N(c2ccc(C(=O)OCC)cc2)C1	·	·	·	82.6	93.3
CCOC(=O)c1ccccc1NC(=O)c1n[nH]c(=O)c2ccccc12	·	·	·	6.8	3.1*
Cc1cccc2cc(CN(Cc3ccco3)C(c3nnnn3CCc3ccccc3)C(C)C)c(=O)[nH]c12 (stereo unspecified)	86.4	·	65.7	38.1	35.6
COc1ccc(NC(=S)N2CCC(N(C)CC3CCCO3)CC2)cc1Cl (stereo unspecified)	·	·	·	106.0	97.2
COc1cccc(NC(=O)c2cc(CN3C(=O)c4ccccc4C3=O)ccc2OC)c1	·	·	·	93.2	90.2
CC1=C(C(=O)OCC(C)C)C(c2cccs2)NC(=S)N1 (stereo unspecified)	·	·	·	83.2	81.8
CCCCN(C(=O)c1ccc(Cl)cc1)C1CC2CCC(C1)N2C (stereo unspecified)	87.2	89.8	35.7*	93.7	91.7
CC(=O)NC1=NN(C(C)=O)C(C)(c2cccs2)S1 (stereo unspecified)	76.0	57.1	28.4*	17.5	21.5
COc1ccc(NC(=O)CSc2c3c(nc4ccccc24)CCCC3)c(OC)c1	·	·	·	5.9*	10.9
CCOc1ccc(-c2nnc3sc(-c4c(OC)cccc4OC)nn23)cc1	73.1	74.5	34.7*	·	·
CCN(CC)C(=O)C(=O)N/N=C/c1ccc(C(=O)OC)cc1	·	·	·	92.8	102.0
CCCCN(Cc1ccco1)C(=O)c1cc2c(=O)[nH]c3ccc(C)cc3c2s1	4.4*	62.1	28.3*	50.6	41.0
Cc1ccc(CN2CCC(c3nc4ccc(Cl)cc4[nH]3)CC2)cc1	·	·	·	17.9	17.1
CS(=O)(=O)Oc1ccc(/C=N/NC(=O)c2ccncc2)cc1	·	·	·	94.7	107.6
Cc1ccc2nc(N(CCCN(C)C)C(=O)c3cc4ccccc4oc3=O)sc2c1	·	·	·	84.4	90.2
O=C(CSc1ncnc2c1cnn2-c1ccccc1)Nc1ccc2c(c1)OCO2	75.8	93.3	37.4*	96.1	103.4
O=C(CSc1ccccc1)NCc1ccccn1	·	·	·	97.9	91.9
C=C(C)COc1ccc(-c2n[nH]c(C)c2Oc2ccccc2OC)c(O)c1	28.9*	86.6	7.2*	58.4	56.0
SMILES	HUVEC inhibit	Fibroblast inh	H69AR growth 86K	bCat KO growth	HCT116 PTEN-null
COc1ccc(C(C)=O)cc1CSc1nnc(Nc2ccccc2)s1	·	·	·	48.6	49.9
CC(C)c1nnc(NC(=O)c2c(O)c3cccc4c3n(c2=O)CC4)s1	86.1	96.3	28.1*	·	·
O=C(COC(=O)C12CC3CC(CC(C3)C1)C2)Nc1nc2c(F)c(F)c(F)cc2s1	·	·	·	80.2	68.5
O=C(NNC(=S)Nc1ccc(Cl)cc1Cl)c1ccc(N2CCOCC2)c([N+](=O)[O-])c1	·	·	·	92.9	94.6
O=C(NCCc1c[nH]c2ccccc12)C(=O)NCC(c1ccco1)N1CCN(c2ccccc2)CC1 (stereo unspecified)	·	·	·	79.3	67.3
C=CCn1nc([N+](=O)[O-])nc1Sc1cccc2cccnc12	·	·	·	2.1*	1.8*

Assay outcomes (PubChem)
